ChEMBL document CHEMBL1649090, “Discovery of (7R)-14-cyclohexyl-7-{[2-(dimethylamino)ethyl](methyl) amino}-7,8-dihydro-6H-indolo[1,2-e][1,5]benzoxazocine-11-carboxylic acid (MK-3281), a potent and orally bioavailable finger-loop inhibitor of the hepatitis C virus NS5B polymerase” (J Med Chem, 2011)
Calls of active or inactive are those of the source. The rule behind the calls is not given here.

Legend:
[1] = Intrinsic clearance in human liver microsomes assessed per mg of protein presence of UDPGA; format: ADME, Microsome
[2] = Terminal half life in Sprague-Dawley rat at 3 mg/kg, iv and 3 mg/kg, po; format: ADME, organism-based; conditions: in vivo
How it was run: (§1)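 Single-dose PK of the bis-HCl salt, n = 3 per species (dog po n = 2). Intravenous doses: rat 3, dog 1, rhesus 2 mg/kg, in DMSO/PEG400/water 20%/60%/20%. Oral doses: rat 3, dog 2, rhesus 4 mg/kg, in PEG400 for rat and dog and PEG400/water 70%/30% for rhesus.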

[3] = Plasma concentration in HCV1b infected humanized uPA+/+-SCID mouse at 10 mg/kg, ip bid for 4 days measured 12 hrs after last post dose; format: ADME, organism-based; parameters: dose 10 mg/kg, route intraperitoneal
How it was run: (§2)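 Three humanized uPA+/+-SCID mice infected with genotype 1b HCV received 10 or 50 mg/kg ip twice daily for 4 days, in PEG400/water 30%/70%. Trough plasma concentration was taken 12 h after the last dose.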

Cytochrome P450 3A4 = Cytochrome P450 3A4 (Homo sapiens, UniProt P08684); assay: Inhibition of CYP3A4 up to 50 uM; format: ADME
[4] = Ratio of drug level in liver to plasma in Sprague-Dawley rat liver at 3 mg/kg, po after 6 hrs; format: ADME, organism-based; parameters: dose 3 mg/kg, route oral
How it was run: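 Sprague-Dawley rats (n = 3) received the compound as its TFA salt in DMSO/PEG400/water 20%/60%/20%, as a single iv dose of 3 mg/kg or a single oral dose of 3 mg/kg. Liver tissue and plasma concentrations were measured 6 h after the oral dose.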

Hepatitis C virus [5] = assay: Antiviral activity against HCV1b BK; format: functional, organism-based, Hepacivirus hominis; conditions: genotype 1b BK
Hepatitis C virus [6] = assay: Antiviral activity against HCV1b infected in humanized uPA+/+-SCID mouse assessed as reduction of viremia at 50 mg/kg, ip bid for 4 days; format: functional, Hepacivirus hominis; conditions: route intraperitoneal
How it was run: (§3)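 Three chimeric uPA+/+-SCID mice with human hepatocytes, infected with genotype 1b HCV, received the dose intraperitoneally twice daily for 4 days in PEG400/water 30%/70%. Three vehicle-only mice were dosed for four days as controls. Plasma HCV RNA change is reported per animal and as mean, in log10 (lower limit 315 IU/mL). Follow-up ran to day 21. Plasma trough drug was measured 12 h after the last dose.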

[7] = Volume of distribution at steady state in dog at 1 mg/kg, iv and 2 mg/kg, po; format: ADME, organism-based, Canis lupus familiaris; conditions: in vivo, read-out: Vdss
How it was run: (§4)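 Single iv and single oral doses, given as the bis-HCl salt, in rat, dog and rhesus, n = 3 per species (dog oral n = 2). The iv vehicle was DMSO/PEG400/water 20%/60%/20%. Oral vehicle was PEG400 for rat and dog and PEG400/water 70%/30% for rhesus. Values are mean ± SD.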

[8] = Clearance in dog at 1 mg/kg, iv and 2 mg/kg, po; format: ADME, organism-based, Canis lupus familiaris; conditions: in vivo; how it was run: as §1
[9] = Plasma protein binding in human; format: ADME, cell-free; conditions: read-out: PPB (converted)
Hepatitis C virus [10] = assay: Antiviral activity against HCV1b infected in human Huh-7 cells assessed as inhibition of viral RNA replication after 96 hrs by ELISA assay in presence of 50% normal human serum; format: functional, organism-based, Hepacivirus hominis; conditions: genotype 1b, Huh-7, 96 h
[11] = Plasma protein binding in dog; format: ADME, cell-free, Canis lupus familiaris; conditions: read-out: PPB (converted)
Cytochrome P450 2D6 = Cytochrome P450 2D6 (Homo sapiens, UniProt P10635); assay: Inhibition of CYP2D6 up to 50 uM; format: ADME
[12] = Terminal half life in dog at 1 mg/kg, iv and 2 mg/kg, po; format: ADME, organism-based, Canis lupus familiaris; conditions: in vivo; how it was run: as §4
[13] = Plasma protein binding in rat; format: ADME, cell-free; conditions: read-out: PPB (converted)
[14] = Volume of distribution at steady state in Sprague-Dawley rat at 3 mg/kg, iv and 3 mg/kg, po; format: ADME, organism-based; conditions: in vivo, read-out: Vdss; how it was run: as §4
[15] = Intrinsic clearance in rat liver microsomes assessed per mg of protein in presence of UDPGA; format: ADME, Microsome
[16] = Intrinsic clearance in dog liver microsomes assessed per mg of protein presence of UDPGA; format: ADME, Canis lupus familiaris, Microsome
[17] = Plasma protein binding in monkey; format: ADME, cell-free, Macaca mulatta; conditions: rhesus monkey, read-out: PPB (converted)
[18] = biological target: Macrophage metalloelastase (Homo sapiens, UniProt P39900); assay: Inhibition of MMP12
[19] = Oral bioavailability in Sprague-Dawley rat at 3 mg/kg; format: ADME, organism-based; conditions: in vivo
How it was run: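 Single-dose rat PK with the compound given as its TFA salt to Sprague-Dawley rats (n = 3) in DMSO/PEG400/water 20%/60%/20%. Dosing was 3 mg/kg iv and 3 mg/kg po.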

Mus musculus = assay: Toxicity in SCID mouse assessed as mortality at 50 mg/kg, ip bid for 5 days; format: organism-based; parameters: dose 50 mg/kg, route intraperitoneal; conditions: in vivo, 120 h
[20] = Plasma concentration in HCV1b infected humanized uPA+/+-SCID mouse at 50 mg/kg, ip bid for 4 days measured 12 hrs after last post dose; format: ADME, organism-based; parameters: dose 50 mg/kg, route intraperitoneal; how it was run: as §2
Hepatitis C virus [21] = assay: Antiviral activity against HCV1b infected in humanized uPA+/+-SCID mouse assessed as reduction of plasma viral RNA level at 50 mg/kg, ip bid for 4 days; format: functional, Hepacivirus hominis; conditions: route intraperitoneal; how it was run: as §3
[22] = Intrinsic clearance in human liver microsomes assessed per mg of protein; format: ADME, Microsome
[23] = biological target: DNA polymerase beta (Homo sapiens) (UniProt P06746); assay: Inhibition of human DNA polymerase beta up to 50 uM
Hepatitis C virus [24] = assay: Antiviral activity against HCV2a; format: functional, organism-based, Hepacivirus hominis; conditions: genotype 2a
[25] = Intrinsic clearance in rat liver microsomes assessed per mg of protein; format: ADME, Microsome
Hepatitis C virus [26] = assay: Antiviral activity against HCV3a; format: functional, organism-based, Hepacivirus hominis; conditions: genotype 3a
[27] = AUC in dog at 2 mg/kg, po; format: ADME, organism-based, Canis lupus familiaris; parameters: dose 2 mg/kg, route oral; conditions: plasma; how it was run: as §1
[28] = Cmax in Sprague-Dawley rat at 3 mg/kg, iv and 3 mg/kg, po; format: ADME, organism-based; conditions: in vivo; how it was run: as §1
[29] = Terminal half life in rhesus monkey at 2 mg/kg, iv and 4 mg/kg, po; format: ADME, organism-based, Macaca mulatta; conditions: in vivo; how it was run: as §4
Hepatitis C virus [30] = assay: Antiviral activity against HCV1b infected in humanized uPA+/+-SCID mouse assessed as reduction of plasma viral RNA level at 10 mg/kg, ip bid for 4 days; format: functional, Hepacivirus hominis; conditions: route intraperitoneal
How it was run: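 Chimeric uPA+/+-SCID mice with human hepatocytes, infected with genotype 1b HCV, were dosed twice daily. The drop in plasma HCV RNA is given as mean log10. Plasma drug concentration was measured 12 h after the last dose.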

[31] = Clearance in Sprague-Dawley rat at 3 mg/kg, iv and 3 mg/kg, po; format: ADME, organism-based; conditions: in vivo; how it was run: as §1

Cytochrome P450 3A4, sequence (P08684 whole entry): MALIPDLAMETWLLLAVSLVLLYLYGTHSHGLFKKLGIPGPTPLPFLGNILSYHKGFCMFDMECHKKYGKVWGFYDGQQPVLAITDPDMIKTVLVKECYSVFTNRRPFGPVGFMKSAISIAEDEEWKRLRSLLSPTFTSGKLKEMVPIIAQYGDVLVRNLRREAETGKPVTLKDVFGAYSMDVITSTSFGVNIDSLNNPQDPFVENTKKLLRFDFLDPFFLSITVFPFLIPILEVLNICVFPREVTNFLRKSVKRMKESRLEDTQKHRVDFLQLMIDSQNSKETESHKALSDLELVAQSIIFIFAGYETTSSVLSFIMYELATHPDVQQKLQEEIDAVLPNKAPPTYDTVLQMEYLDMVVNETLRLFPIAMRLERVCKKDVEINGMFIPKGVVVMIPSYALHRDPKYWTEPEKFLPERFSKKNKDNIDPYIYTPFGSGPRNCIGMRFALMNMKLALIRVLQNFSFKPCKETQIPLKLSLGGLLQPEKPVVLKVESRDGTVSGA
Macrophage metalloelastase, sequence (P39900 whole entry): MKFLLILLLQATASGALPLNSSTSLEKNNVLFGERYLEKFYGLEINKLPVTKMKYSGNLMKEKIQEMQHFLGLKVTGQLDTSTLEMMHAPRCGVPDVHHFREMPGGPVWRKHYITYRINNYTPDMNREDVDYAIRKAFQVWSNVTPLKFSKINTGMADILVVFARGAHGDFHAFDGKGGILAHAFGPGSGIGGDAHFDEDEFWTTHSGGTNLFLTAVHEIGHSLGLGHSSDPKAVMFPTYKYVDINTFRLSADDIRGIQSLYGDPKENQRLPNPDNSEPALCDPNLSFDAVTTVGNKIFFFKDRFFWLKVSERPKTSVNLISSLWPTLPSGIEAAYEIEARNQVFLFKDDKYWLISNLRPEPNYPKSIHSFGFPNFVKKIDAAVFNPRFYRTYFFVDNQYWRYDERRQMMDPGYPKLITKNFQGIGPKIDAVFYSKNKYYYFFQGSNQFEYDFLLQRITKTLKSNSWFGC
Cytochrome P450 2D6, sequence (P10635 whole entry): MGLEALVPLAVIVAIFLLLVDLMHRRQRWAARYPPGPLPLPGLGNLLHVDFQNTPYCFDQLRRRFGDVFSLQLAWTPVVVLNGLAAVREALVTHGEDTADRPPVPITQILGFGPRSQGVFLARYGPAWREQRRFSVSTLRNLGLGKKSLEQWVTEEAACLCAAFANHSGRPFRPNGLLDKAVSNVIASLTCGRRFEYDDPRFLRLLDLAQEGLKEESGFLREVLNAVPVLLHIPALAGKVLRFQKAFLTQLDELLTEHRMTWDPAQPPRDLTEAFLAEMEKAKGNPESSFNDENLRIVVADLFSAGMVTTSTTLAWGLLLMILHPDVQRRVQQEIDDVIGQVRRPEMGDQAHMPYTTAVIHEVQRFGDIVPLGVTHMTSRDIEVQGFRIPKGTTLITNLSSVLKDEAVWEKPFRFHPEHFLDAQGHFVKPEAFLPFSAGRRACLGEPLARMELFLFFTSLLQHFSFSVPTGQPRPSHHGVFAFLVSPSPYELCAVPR

For `CN(C)CCN(C)[C@H]1COc2ccccc2-c2c(C3CCCCC3)c3ccc(C(=O)O)cc3n2C1` [MK-3281], which microsomal CLint [1] is on record?
The microsomal CLint was under 4 µL/min/mg.

What about the half-life [2] of the same compound?
The half-life was 3.4 h.

What about the concentration at 12 h [3] of the same compound?
The concentration at 12 h was 670 nM.

And the “inhibition (INH)” value (Cytochrome P450 3A4)?
Its value is “Not Active”.

What about the Kp at 6 h [4] of the same compound?
The Kp at 6 h was 5.

What about the EC50 (Hepatitis C virus [5]) of the same compound?
The EC50 was 0.009 µM.

What about the “fold change (FC)” value (Hepatitis C virus [6]) of the same compound?
The value was -3.94.

What about the Vd [7] of the same compound?
Its Vd is 2.6 L/kg.

What about the clearance [8] of the same compound?
The clearance was 7 mL/min/kg.

What about the fraction unbound [9] of the same compound?
Its fraction unbound is 0.031.

What about the EC50 (Hepatitis C virus [10]) of the same compound?
Its EC50 is 0.11 µM.

What about the fraction unbound [11] of the same compound?
The fraction unbound was 0.027.

And the “inhibition (INH)” value (Cytochrome P450 2D6)?
The value was “Not Active”.

And the half-life [12]?
Its half-life is 6.1 h.

What about the fraction unbound [13] of the same compound?
The fraction unbound was 0.03.

And the Vd [14]?
The Vd was 3.7 L/kg.

What about the microsomal CLint [15] of the same compound?
Its microsomal CLint is under 4 µL/min/mg.

And the microsomal CLint [16]?
The microsomal CLint was under 4 µL/min/mg.

What about the fraction unbound [17] of the same compound?
The fraction unbound was 0.074.

And the IC50 [18]?
Its IC50 is 8.3 µM.

What about the bioavailability [19] of the same compound?
The bioavailability was 49%.

And the Activity (Mus musculus)?
Its Activity is “Non-toxic”.

What about the concentration at 12 h [20] of the same compound?
Its concentration at 12 h is 2600 nM.

And the “fold change (FC)” value (Hepatitis C virus [21])?
The value was 3.13.

What about the microsomal CLint [22] of the same compound?
Its microsomal CLint is 7 µL/min/mg.

And the inhibition [23]?
Its inhibition is “inactive”.

And the EC50 (Hepatitis C virus [24])?
The EC50 was 2.02 µM.

And the microsomal CLint [25]?
Its microsomal CLint is 7 µL/min/mg.

What about the EC50 (Hepatitis C virus [26]) of the same compound?
The EC50 was 0.037 µM.

And the AUC [27]?
The AUC was 8.6 µM·h.

What about the Cmax [28] of the same compound?
The Cmax was 500 nM.

And the half-life [29]?
The half-life was 5.7 h.

And the “fold change (FC)” value (Hepatitis C virus [30])?
The value was 1.4.

And the clearance [31]?
The clearance was 22 mL/min/kg.
